Assay: Toxicity liver stage against HepG2, at 10uM
Type: cell-based
Parameters: test concentration 10 uM, cell line HepG2-A16-CD81EGFP
Details: human, HepG2-A16-CD81EGFP cells; read-out: INHIBITION
Procedure, shortened: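 Uninfected HepG2-A16-CD81EGFP cells, 3 × 10^3 per well, 1536-well, plated on prespotted compound at 10 μM final, parasite-free screening media added to match infected plates; puromycin 10 μM positive, DMSO 0.5% negative; run in parallel with 48 h PbLuc assay at 37 °C, 5% CO2; viability by CellTiter-Glo luminescence, normalized to controls.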

Compound	cytotoxicity at 10 µM [%]
CCc1ncc(C(=O)c2ccc(OC)cc2)n1C	14.5
N[C@@H](Cc1ccccc1)c1nnc(S(=O)(=O)Cc2ccccc2)o1	13.3
O=C(CCn1cccn1)NCCOc1cccc(Cl)c1	-2.48
CNC(=O)NC(=O)CSc1ccc2c(c1)CCC2	19.6
c1cc(-c2c[nH]c([C@@H]3COCCN3Cc3ncc[nH]3)n2)ccn1	4.99
CN1C[C@H](O)[C@]2(CCN(Cc3ccc(F)c(F)c3)C2)S1(=O)=O	-1.42
O=C1CSC(c2ccc(Cl)cc2Cl)c2c(n(C3CCOCC3)[nH]c2=O)N1 (stereo not drawn)	-7.92
CCCNC(=O)Cn1c(-n2nc(C)cc2C)nc(CCC)cc1=O	8.94
COc1ccc(CC(=O)NCC(O)c2sccc2C)cc1OC (stereo not drawn)	11.4
c1ccc2c(c1)CCN(c1nc(N3CCOCC3)c3nn[nH]c3n1)C2	11.6
N#Cc1cccnc1OC1CCN(S(=O)(=O)c2c(F)cccc2F)CC1	5.45
CN(C)C(=O)CN1CCC2(CCN(C(=O)N3CCCC3)CC2)C1=O	2.7
NC(=O)N1CCC2(CC1)CC(=O)N(CC1CCCO1)c1ccccc12 (stereo not drawn)	5.56
O=C(c1ccsc1)N1CCc2nnc(COc3cncnc3)n2CC1	1.72
Cc1cccc(CN2C[C@@H]3OCCN(S(=O)(=O)N(C)C)[C@@H]3C2)n1	11.2
COC1COC2(CCN(C(=O)c3cscn3)CC2)C1 (stereo not drawn)	6.13
CN(Cc1cccnc1)C1CC2(CCN(C(=O)c3ccnnc3)CC2)C1	5.41
CS(=O)(=O)CC(=O)NCC1OCCc2cn(CC3CC3)nc21 (stereo not drawn)	3.45
O=C(O)c1nnn(-c2ccccc2)c1-c1ccncc1	2.33
CN(C)CCNC(=O)c1sccc1N(C)S(=O)(=O)c1ccc(Cl)cc1	2.38
Cn1c(=O)c2c(n3ncnc13)NC(=O)CC2c1ccc(F)cc1 (stereo not drawn)	5.64
CCOc1ccc(NC(C)=O)cc1S(=O)(=O)Nc1cc(C)on1	-4.13

Compound	cytotoxicity at 10 µM [%]
COCCNC(=O)c1nnc2ccc(N3CCOCC3)cc2n1	10.8
Cc1nn(C)c2c(NC3CCCC3)nc(C3CC3)nc12	-0.801
CCN(CC)C(=O)c1nnsc1-c1ccc(C)cc1	3.14
Cc1nn(C)c(C)c1S(=O)(=O)N(C)Cc1nn(C)c(Cl)c1Cl	-3.78
CC(=O)c1c(C)nn(S(=O)(=O)c2ccc(F)cc2)c1C	3.25
COCc1ccc(CNc2cnn(C(C)(C)C)c(=O)c2Cl)cc1	60.9
O=C1OCCN1CCSc1nnnn1C1CCOCC1	-48.4
Cc1n[nH]cc1CNC(=O)CCCc1cccs1	-52.3
OCCOc1cc(F)ccc1NCc1cccc(F)c1F	-6.14
N#CC1(C(=O)N2CCOC(c3ccc(F)cc3)C2)CCCC1 (stereo not drawn)	-3.3
CN(Cc1nnc2ccccn12)C(=O)CCC1CCCC1	-2.94
CN(Cc1ccsc1)C(=O)CNC(=O)N1CCc2ccccc2C1	-2.9
CNC(=O)Cc1ccccc1NC(=O)N[C@H]1c2ccccc2C[C@H]1O	-36.1
CCC(CNC(=O)Cc1cc(C)on1)Oc1cccc(F)c1 (stereo not drawn)	-48.2
N#Cc1ncn(CCS(=O)(=O)c2ccc(Cl)cc2)n1	-6.74
O=C(CCc1ccsc1)Nc1ccnn1C1CCS(=O)(=O)C1 (stereo not drawn)	9.01
Cc1cc(NC(=O)CCNC(C)(C)c2nc(C)c(C)s2)no1	11.7
Cc1nc2cc(=O)[nH]n2c(C)c1CC(=O)Nc1cn[nH]c1	6.13
O=S(=O)(Cc1ccccc1)c1nnc(N2CCCC2)s1	-6.27
Nc1ccnc(CNc2cc(F)ccc2OCC2CCCO2)n1 (stereo not drawn)	17.4
NS(=O)(=O)N1CCc2ccc(NC(=O)Cc3ccccc3F)cc21	1.17
OC1CCCN(Cc2ccc(F)c3cccnc23)C1 (stereo not drawn)	4.75

Compound	cytotoxicity at 10 µM [%]
CC1Cc2ccccc2N1Cc1occc1C(=O)NCC(=O)N(C)C (stereo not drawn)	8.13
CC(NCc1ccncc1)c1cc2c(cc1Br)OCCO2 (stereo not drawn)	-1.41
Cc1nn(C)c(C)c1NC(=O)Nc1cccnc1N1CCCC1	7.31
CC1CN(C)CCN1C(=O)c1cnc2onc(CC(C)(C)C)c2c1 (stereo not drawn)	-1.6
CC(C)CCNC(=O)c1ccc(Cl)c(NS(C)(=O)=O)c1	2.2
CN(C)C(=O)c1cccc(C[S+]([O-])CC(=O)NC2CCCC2)c1 (stereo not drawn)	5.79
CC(=O)N1CCCc2ccc(S(=O)(=O)N3CCCCC3C)cc21 (stereo not drawn)	-15.1
Cc1cc(CCC(=O)NCc2ncc[nH]2)ccc1Br	-18.1
CC(C)c1nsc(N2CCC(OCCN3CCOCC3)CC2)n1	-14.2
Cc1ccnc(NC(=O)C2CCN(CCCc3cn[nH]c3)CC2)c1	-49
CN(C)C(=O)[C@H]1CCS(=O)(=O)[C@@H]2CN(c3ncc(F)cn3)C[C@H]12	-100
O=S(=O)(C1CC1)N1CCC2(CN(c3ncccn3)C2)C1	-98.4
Cc1ccc(CN2CC[C@H]3CO[C@H](CN(C)C)[C@H]3C2)o1	-114
COCC(=O)NC1CC2(CCN(CCN(C)C)CC2)c2ccccc21 (stereo not drawn)	-113
Cc1ccc(CN2Cc3cnn(C)c3C(COCC3CC3)C2)o1 (stereo not drawn)	-78.5
O=C1[C@@H]2CCN(Cc3ccoc3)C[C@@H]2OCCN1c1cccnc1	-74.6
Cc1cc(C(=O)N2CC[C@H]3[C@@H]2CCC(=O)N3c2ccccc2)no1	-113
Fc1cccc(-c2nnn3c2COC(CNc2ncccn2)C3)c1 (stereo not drawn)	-65.3
OC[C@H]1CCCN1c1nccc(-c2c[nH]nc2C2CCCCC2)n1	-2.5
O=C1NCCN(C(=O)c2cn3ccsc3n2)C1Cc1ccccc1 (stereo not drawn)	-9.51
CC(C)CN(Cc1ccccn1)Cc1ccccc1OCC(=O)O	-12.7
CNS(=O)(=O)c1ccc(CN2CCC(c3ccncc3)CC2)cc1	10

Compound	cytotoxicity at 10 µM [%]
CC(C)(C)N1CC(C(=O)NCc2cn3cccnc3n2)CC1=O (stereo not drawn)	-0.591
Cc1ccccc1C(CNC(=O)CSc1nnc(N)s1)N(C)C (stereo not drawn)	12
CSCC[C@H](NC(C)=O)C(=O)N(C)Cc1ccc(-n2cccn2)cc1	-122
Cc1cnc(C(=O)N[C@H]2CN(CCS(C)(=O)=O)C[C@@H]2C2CC2)cn1	17.6
COc1ccc(C(=O)N2CC[C@](C)(O)[C@H](C)C2)cc1N1CCOCC1	14.9
Cn1ncc2c(N[C@@H]3CS(=O)(=O)C[C@H]3O)nc(C(C)(C)C)nc21	-1.32
CNC(=O)[C@@H]1C[C@@H](NC(=O)CSc2ccccc2)CN1C1CCOCC1	2.14
COC(=O)c1ccc(N2CCN(C(=O)c3ccn(C)c(=O)c3)CC2)cc1	2.7
CCc1cc(N[C@@H](CO)C(N)=O)n2nc(C)c(C)c2n1	-13.4
CCC[C@@H]1CN(Cc2cc3c(cc2OC)OCCO3)C[C@H]1C(=O)O	-9.47
C[C@@H]1CN(CC(C)(C)N2CCOCC2)C[C@@]1(O)C1CC1	2.93
Cc1ccc(CCN[C@@H]2c3ccccc3C3(CCNCC3)[C@H]2O)s1	-2.72
O[C@]12CCNC[C@H]1CN(c1nccc3ccccc13)CC2	12.3
CCNc1nc(C)c(C(=O)N2CCC(C(O)Cc3ccccc3)CC2)s1 (stereo not drawn)	13.5
c1ccc2nc(CN3CCCC3c3noc(C4CC4)n3)ccc2c1 (stereo not drawn)	-5.48
Cc1ccc(C(=O)N2CCCC(c3cc(C(F)(F)F)[nH]n3)C2)o1 (stereo not drawn)	5.77
COc1ccc(C2CCCN2C(=O)NCCCn2ccnc2)cc1 (stereo not drawn)	-13.4
CC(C)Oc1ncccc1CNC(=O)N1CCC1	-7.6
CCc1noc(CN2CCN(C(=O)C3CC3)CC2)n1	-1.88
Cc1ccc(C(=O)N2CCN(Cc3ccc(C#N)cc3)CC2)n1C	-9.65
Cc1ccc(-c2nc(CN3CCn4c(nnc4C4CC4)C3)co2)c(C)c1	-24.7
O=C(c1ccc2nncn2c1)N1CCCCC1Cn1cccn1 (stereo not drawn)	-3.11

Compound	cytotoxicity at 10 µM [%]
Cc1nc(C2CCCN2CCCS(=O)(=O)N(C)C)no1 (stereo not drawn)	-4.69
O=C(NCCc1coc(-c2ccc(F)cc2)n1)NC1CCC(O)CC1 (stereo not drawn)	7.96
Cc1ccc(C(=O)N2CCCC(NC(=O)C(C)C)C2)c(O)c1 (stereo not drawn)	-7.84
Cc1sc2c(C3CCNCC3)nc(Nc3cccc(F)c3)n2c1C	-0.775
Fc1ccc(OCCCNC2=NCCN2)cc1	5.08
CCCOc1ccccc1CN[C@@H]1CCC[C@H]1Cc1cc(C)no1	-6.86
CC1CCN(C(=O)[C@@H]2C[C@@H]3CCN(Cc4nccs4)C[C@H]3O2)CC1	-107
Cc1cc2c(=O)n3c(nc2s1)CCN(Cc1[nH]cnc1C)CC3	-9.9
Cc1cc(C)n(CC(=O)NC(Cc2ccsc2)c2ccccn2)c(=O)n1 (stereo not drawn)	-1.91
CN1CCN(C2COC3(CCN(Cc4ccc(F)cc4)CC3)C2)CC1 (stereo not drawn)	-97.4
CC1c2ncc(Cn3cccn3)n2CCN1Cc1ccc(F)cc1 (stereo not drawn)	-107
CCN1CCOCC12CCN(c1nccs1)CC2	-107
CCO[C@@H]1CC[C@H]2[C@H]1OCCN2CC1CCC1	11.2
CN1CCO[C@H]2CN(C(=O)c3ccoc3)C[C@H]21	-80.6
Cc1cnc(C(=O)N2CCC3(CCN3Cc3ccc(F)cc3)C2)cn1 (stereo not drawn)	-104
COCCN1CCC2(CC1)CC(NC(=O)CN(C)C)c1ccccc1O2 (stereo not drawn)	0.169
O=C(NC1CCCC1)[C@@H]1C[C@@H]2CCN(Cc3ccoc3)C[C@H]2O1	-110
COCCN1C(=O)C[C@H]2[C@H]1CCN2Cc1ccccc1	-71.5
Cn1cc(CN2C[C@H](N3CCOCC3)[C@@H]3OCCC[C@@H]32)cn1	5.02
O=C(NCCc1cccs1)[C@]12COC[C@H]1CN(Cc1ccncc1)C2	-114
